# Screening data from PubChem.
# A selection: hits, their analogues and other compounds. The true share with any hit is near 3.9%.
# OX1R antag-1: OX1R (HCRTR1) antagonists, primary screen, fluorescence, CHO/OX1R cells, Fluo-8 calcium, orexin A; Orexin/Hypocretin receptor type 1 (Homo sapiens), O43613; Fluo-8 calcium fluorescence; inhibition, % at 5 µM; 330,000 tested, 0.43% active;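 active means inhibition above its plate's threshold, mean inhibition of all tested compounds on the plate plus 3 SD, cut at about 37% in these data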;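 further: 0% = orexin A challenge wells and 100% = SB-334867-A antagonist wells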
# TAAR1 antag: human TAAR1 antagonists, primary screen, Fluo-8 calcium fluorescence, CHO RD-HGA16 cells | Trace amine-associated receptor 1 (Homo sapiens), Q96RJ0 | antagonist | inhibition, % at 3 µM | 360,000 tested, 1.5% active | AID 624466, 2012;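 active means inhibition above a per-plate cutoff, the mean inhibition of test compounds on that plate plus 3 SD, cut at about 49% in these data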;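 further: 0% = DMSO plus EC80 beta-PEA response and 100% = DMSO alone without agonist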
# Target sequence (Q96RJ0 whole entry, looked up): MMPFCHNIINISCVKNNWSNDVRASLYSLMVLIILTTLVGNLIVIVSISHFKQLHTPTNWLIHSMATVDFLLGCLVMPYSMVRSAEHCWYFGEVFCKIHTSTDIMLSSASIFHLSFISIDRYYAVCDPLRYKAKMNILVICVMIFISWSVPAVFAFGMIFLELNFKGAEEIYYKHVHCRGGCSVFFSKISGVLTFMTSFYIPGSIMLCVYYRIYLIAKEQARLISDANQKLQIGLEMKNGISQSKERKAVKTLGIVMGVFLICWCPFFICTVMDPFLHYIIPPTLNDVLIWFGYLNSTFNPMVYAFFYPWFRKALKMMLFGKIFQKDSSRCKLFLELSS
#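 Test system: CHO RD-HGA16 cells bearing hTAAR1 | Reagent: β-PEA, EC80 | Compound dosing: 3 µM, single point | Schedule: Dye loading 75 min at 37 °C, then 30 min room temperature | Signal: Calcium fluorescence with Fluo-8 | Evaluation: Percent inhibition of PEA-evoked calcium signal, max/basal emission ratio | Control set: DMSO-only wells and EC80 β-PEA-stimulated wells | Repeats: Singlicate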
# CHO parental Ca: ATP-evoked calcium signal inhibitors, parental CHO, primary screen, counter-screen for OX1R antagonist project, cell-based, fluorescence, Fluo-8 calcium dye | 330,000 tested, 0.63% active | inhibition, % at 5.6 µM | parental CHO-K1, ATP-induced calcium, Fluo-8 fluorescence | AID 463079, 2010;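 active means inhibition above that plate's mean sample inhibition plus 3 SD, cut at about 26% in these data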;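 further: 0% = ATP-challenged DMSO wells and 100% = DMSO wells without ATP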
#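 Measured by: calcium-sensitive Fluo-8 fluorescence / Test system: CHO parental line / Controls: ATP-challenged DMSO wells low, unchallenged DMSO wells high / Measure: % inhibition / Compound: single nominal dose of 5.6 µM per compound / Replicates: single well per compound, no replicates / Reagent: ATP as calcium-mobilizing challenge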
# TAAR1 ag: human TAAR1 agonists, primary screen, Fluo-8 calcium fluorescence, CHO RD-HGA16 cells | vehicle wells 0%, saturating PEA agonist 100% | activation, % at 3 µM | 360,000 tested, 0.99% active | AID 624467, 2012;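 active means activation above the mean activation of all test compounds in the run plus 3 SD, cut at about 38% in these data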
#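 Signal – calcium-sensitive Fluo-8 signal, excitation 470-495, emission 515-575 nm · System – RD-HGA16 (CHO) cells co-expressing Gα16 and hTAAR1 · Incubation – 17-24 h seeding, 75 min 37 °C dye, 30 min RT · Compound dosing – 3 µM single concentration · Repeats – no replicates (n 1)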
# OX1R antag-2: antagonists of human orexin 1 receptor (OX1R); Orexin/Hypocretin receptor type 1 (Homo sapiens), O43613; OX1R-expressing cells, FRET antagonist read-out; inhibition, % at 6.6 µM; 330,000 tested, 1.8% active; AID 485270, 2010; in the data active means inhibition mostly above about 38%, no sharp cut-off; inactive means mostly below about 40%;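 further: 0% = agonist challenge alone and 100% = reference antagonist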
# Active calls of the source: *; x = no result shown.
SMILES,OX1R antag-1,TAAR1 antag,CHO parental Ca,TAAR1 ag,OX1R antag-2
COc1ccc(NP(=O)(Oc2ccccc2OC)Oc2ccccc2OC)cc1,3,59*,-11,17,7
CCC(C)(C)n1nnnc1C(c1cccs1)N1CC=C(c2ccc(F)cc2)CC1 (stereo not drawn),-2,25,46*,10,20
O=C1NC(=O)C(=Cc2ccc(Sc3ccccc3)o2)C(=O)N1,-15,12,-5,21,6
COc1cccc(NC2=NCCS2)c1,x,-17,x,2,x
NNc1n[nH]c(=S)n1N,5,-28,5,-1,61*
COC(=O)C1=C(c2cc3ccccc3s2)C[C@@H]2CC[C@H]1N2C(=O)NCc1ccc(F)cc1,-28,2,-23,1,14
N#Cc1ccc2nc(-c3ccc(CN4CCC(n5c(=O)[nH]c6ccccc65)CC4)cc3)c(-c3ccccc3)nc2c1,x,61*,x,2,x
COc1cc(/C=C/c2nc3ccccc3c(=O)n2-c2ccc(O)cc2)ccc1O,5,67*,0,16,-1
C[n+]1c2ccccc2nc2ccc(NCCO)cc21,-17,-4,-5,2,86*
COC(=O)C1=C(C(=O)OC)SC2(S1)C(C(=O)OC)=C(C(=O)OC)Sc1c2ssc1=O,x,31,x,33,x
CCOC(=O)c1cc2c(cn1)[nH]c1ccccc12,8,-24,-4,2,64*
CC1c2ccccc2-n2nncc2CN1C (stereo not drawn),x,-11,x,1,x
O=c1[nH]c2ccccc2n1C1CCN(C(c2nnnn2C2CCCCC2)C2CC2)CC1 (stereo not drawn),x,52*,x,58*,x
Cn1c(O)c(C=Nc2ccc(F)cc2)c(=O)[nH]c1=O,3,-3,-3,0,6
CN1CCN(c2c(F)cc([N+](=O)[O-])c(N)c2Br)CC1,-5,5,-10,0,52*
O=C(O)CC1OCC=C2CN3CCC45C6=CC(=O)C(=O)C([N+](=O)[O-])=C6NC4C1C2CC35 (stereo not drawn),-17,x,6,x,38*
COc1cccc(CNCCc2ccc3c(c2)OCO3)c1OC,-28,8,-13,8,-1
CC1CCN(S(=O)(=O)c2ccc(NN=C(C#N)C#N)cc2)CC1,25,x,17,x,101*
O=c1[nH]c2ccccc2n1C1CCN(C(c2cccs2)c2nnnn2Cc2ccccc2)CC1 (stereo not drawn),x,33,x,9,x
CCC(CO)NC(=O)C1C=C2c3cccc4[nH]cc(c34)CC2N(C)C1 (stereo not drawn),1,-22,-1,9,34
CC(C)c1oc(=O)cc2c1[C@@H](O)[C@H]1OC(=O)[C@@]3(C)C[C@@H](O)[C@@H](O)[C@@]2(C)C13 (stereo partly drawn),-31,-19,-7,2,14
Cc1ccc(CN2Cc3ccc(Br)cc3-n3nncc3C2)cc1,x,-2,x,2,x
CN1CC[C@@]2(C)c3cc(O)ccc3N(C)C2O1 (stereo partly drawn),3,x,-2,x,60*
CC(=O)OC(C)(C)/C=C/C(=O)[C@](C)(O)C1[C@H](O)C[C@@]2(C)C3CC=C4C(C[C@H](O)C(=O)C4(C)C)[C@]3(C)C(=O)C[C@]12C (stereo partly drawn),-35,x,-18,x,4
O=c1[nH]c2ccccc2n1C1CCN(C(c2nnnn2C2CCCC2)C2CC2)CC1 (stereo not drawn),x,40,x,26,x
SMILES,OX1R antag-1,TAAR1 antag,CHO parental Ca,TAAR1 ag,OX1R antag-2
O=C1c2cccc3cccc(c23)C(=O)N1/N=C/c1c(O)n(-c2ccccc2)c(=O)[nH]c1=O,-8,-6,-7,0,61*
Cc1ccccc1C(=O)NCCN1CCC2(CC1)C(=O)NCN2c1ccccc1,x,-28,x,2,x
O=C(NC(=C(Cl)Cl)P(=O)(c1ccccc1)c1ccccc1)c1ccccc1,-4,11,-18,1,69*
CC(=O)N1CCN(c2ccc([N+](=O)[O-])cc2C=C2C(=O)NC(=O)NC2=O)CC1,1,1,-4,2,64*
COc1ccc2c(c1)C(NC(C)=O)CCc1cc(OC)c(OC)c(OC)c1-2 (stereo not drawn),x,6,x,1,x
CCCNC(=O)N1[C@H]2CC[C@@H]1C(C(=O)OC)=C(c1ccc(OC)c(OC)c1)C2,-21,-6,-10,4,6
C/C(=N\N1CCCCCC1)c1c(O)n(-c2ccccc2C)c(=O)[nH]c1=O,-27,-4,-9,5,8
COC(=O)N1Cc2ccccc2-n2nncc2C1,x,15,x,2,x
CCCCC1C(=O)NC(=S)N(C)C1=O (stereo not drawn),x,-3,x,2,x
COc1cccc(C(=O)C2CN(C)CC2c2ccc(Cl)cc2)c1 (stereo not drawn),-13,0,-10,4,19
CN1C[C@H](O)[C@H]2C[C@@H]1c1ccccc1O2,x,-39,x,2,x
Cc1cccc(N2C(=O)NC(=O)/C(=C\c3cccn3-c3ccc(Cl)cc3)C2=O)c1,-16,37,-8,56*,9
CCN1/C(=C/C=C/C2=[N+](CC)c3ccccc3C2(C)C)C(C)(C)c2ccccc21,x,106*,x,263*,x
COc1ccc(OC(=O)N(C)C[C@H]2OCc3cnnn3CCCC(=O)N([C@@H](C)CO)C[C@@H]2C)cc1,x,-19,x,3,x
O=c1[nH]c2ccccc2n1C1CCN(C(c2nnnn2Cc2ccccc2)C2CC2)CC1 (stereo not drawn),x,63*,x,17,x
CCCC[C@@H](C)C[C@@H](C)C(=O)N(C)[C@@H](CC(C)C)C(=O)N[C@H](C(=O)N(C)[C@H](C(=O)N1C[C@@H](O)C[C@H]1C(=O)N1C(=O)C=C[C@@H]1C)C(C)C)C(C)OC(C)=O (stereo partly drawn),-22,x,-24,x,52*
Brc1ccc2c(c1)-n1nncc1CNC2,x,-17,x,2,x
CCNCCNc1ccc([N+](=O)[O-])c2cccnc12,-16,-20,-15,1,42*
CC(=O)Nc1ccccc1C(=O)OCc1ccc(C(=O)c2ccccc2)cc1,24,38,13,7,20
CCCCCSc1cc(OC)c(CCN)cc1OC,-11,2,-6,41*,2
COc1cccc(-c2ccc3c(c2)C2c4cnnn4-c4ccccc4C(=O)N2CC3)c1 (stereo not drawn),x,2,x,0,x
COc1cc(C2c3cc4c(c(O)c3CC3COC(=O)C32)OCO4)cc(OC)c1OC (stereo not drawn),x,50*,x,15,x
Cc1cccc(N2C(=O)NC(=O)/C(=C\C=C\c3ccco3)C2=O)c1,-10,22,-5,44*,19
